Laboratory results reported in article PMC5934316 (Oncogene, 2018).
Like-named read-outs stand apart in the source and are kept apart here. Each block holds one compound with its values, some of them ahead of it.

Legend:
[1] = system: STAT3-dependent luciferase reporter; assay: STAT3-dependent luciferase reporter assay; format: cell-based, human; details: for STAT3-dependent luciferase expression: MDA-MB-231 cells, Figure 1B
Procedure, shortened: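 MDA-MB-231 cells stably carrying a STAT3-dependent luciferase reporter were treated with DMSO or test compound. Dose-response used graded concentrations; the time course used 2 μM for varying times. Luciferase activity was then measured with a commercial kit. Experiments were run at least three times.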

breast cancer cells = assay: MTT survival assay, summary over breast cancer cells; format: cell-based; details: Homo sapiens, 72 h, read-out: IC50 for breast cancer cells
Procedure, shortened: (§1)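 Breast cancer lines were cultured in DMEM + 10% FBS at 37 °C, 5% CO2. Cells were seeded at 3–4×10^3 per well in 96-well plates and treated with graded test-compound concentrations for 48 or 72 h. Viable cells were then measured by MTT. Experiments were run at least three times.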

MDA-MB-231 xenografts = assay: In-vivo efficacy, xenograft tumors; parameters: species or system mice
Procedure, shortened: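 Donor xenograft: 1×10^7 MDA-MB-231 cells injected s.c. into a 5-week-old female Balb/c nude mouse and grown 2 weeks. ~1.5-mm pieces were implanted s.c. in 4–6-week-old female nude mice. At ~100 mm3, five mice per group received vehicle, test compound or vincristine 0.6 mg/kg IP every 3 days for 18 days. Tumour volume was measured blinded every 3 days. IHC covered total/Tyr705-phosphorylated STAT3 and cleaved caspase 3.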

STAT3 [2] = target: T1, STAT3 (Homo sapiens, UniProt P40763); assay: Pull-down assay with immobilized BMA097, MDA-MB-231 cell lysate; format: binding
Procedure, shortened: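 Test compound was coupled to CNBr-activated Sepharose 4B and blocked with 10% milk in binding buffer (20 mM Tris-HCl pH 8.0, 150 mM KCl, 1 mM EDTA, 15% glycerol, 0.5% NP-40, 0.2 mM PMSF, protease inhibitors). Beads were mixed with MDA-MB-231 lysate. For competition, lysate was first incubated 30 min at 37 °C with DMSO, 400 μM free compound or an irrelevant compound. For elution, bound material was incubated 1 h with the same agents. Read-out was SDS-PAGE and STAT3 Western blot.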

[3] = system: STAT3 target genes, cyclin D1 and Bcl-xL; assay: Real-time RT-PCR and Western blot of STAT3 target genes in MDA-MB-231 cells; format: cell-based, human; details: mRNA by real-time RT-PCR and protein by Western blot
Procedure, shortened: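 MDA-MB-231 cells were treated with graded test-compound concentrations. Cyclin D1, Bcl-xL and STAT3 mRNAs were measured by SYBR Green real-time RT-PCR and quantified by 2ΔΔCt against GAPDH (n=3). For protein, cells were treated for 24 h, then analysed by SDS-PAGE/PVDF Western blot with HRP secondaries and ECL on film, using actin as loading control.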

JAK2 = JAK2 (Homo sapiens, UniProt O60674); assay: Western blot of JAK2 Tyr1007/1008 phosphorylation in MDA-MB-231 cells; format: cell-based
Procedure, shortened: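 MDA-MB-231 cells were treated with test compound, and lysates were analysed by SDS-PAGE/PVDF Western blot. Blots were probed for total and Tyr1007/1008-phosphorylated JAK2, detected with HRP secondaries and ECL on film.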

MCF7 [4] = assay: MTT survival assay; format: cell-based; details: Homo sapiens, read-out: IC50, survival
Procedure, shortened: as §1

MTT survival assay = format: cell-based; details: human, MCF10A cells, IC50, cytotoxicity
MDA-MB-231 [5] = assay: Annexin V-FITC/PI apoptosis assay; format: cell-based, human
Procedure, shortened: (§2)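 Cells grown in DMEM with 10% FBS at 37 °C, 5% CO2. Seeded at 3×10^5 cells/well in 6-well plates and exposed to test compound for 24 h. Stained with annexin V-FITC and propidium iodide and analysed by flow cytometry. Annexin V+/PI− plus double-positive cells were counted as apoptotic. Experiments were run at least three times.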

recombinant STAT3 = assay: Pull-down assay with immobilized BMA097, purified recombinant STAT3 proteins; format: binding; details: silver staining
Procedure, shortened: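 Purified recombinant STAT3 deletion proteins were mixed with test compound immobilised on CNBr-activated Sepharose 4B, after milk blocking in Tris-HCl pH 8.0/KCl/NP-40 binding buffer. Pulled-down material was separated by SDS-PAGE and detected by silver staining or STAT3 Western blot.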

[6] = system: MDA-MB-231 and MCF-7 cells; assay: JC-1 mitochondrial membrane potential assay; format: cell-based, human; details: JC-1, 24 hours, both cell lines
Procedure, shortened: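 MDA-MB-231 and MCF-7 cells were exposed to graded test-compound concentrations for 24 h. They were then stained with JC-1 (5 μg/mL) for 30 min at 37 °C, washed in PBS and analysed by flow cytometry. Δψm was taken as the ratio of red (aggregate) to green (monomer) fluorescence. Experiments were run at least three times.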

MDA-MB-468 = assay: MTT survival assay; format: cell-based; details: Homo sapiens, read-out: IC50, survival
Procedure, shortened: as §1

MDA-MB-231 [7] = assay: MTT survival assay; format: cell-based; details: Homo sapiens, read-out: IC50, survival
Procedure, shortened: as §1

STAT3 [8] = target: T1, STAT3; format: cell-based
Procedure, shortened: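 In MDA-MB-231 cells, constitutive pSTAT3 was assessed after graded doses for 24 h or 2 μM over time, with actin as loading control. For IL-6 induction, serum-starved cells were pretreated, then given IL-6. Localisation after 24 h used methanol/acetone-fixed, Triton-permeabilised cells stained for (p)STAT3 with Alexa555 secondary and DAPI (confocal), or fractionation with histone/actin markers. Dimers were resolved by non-denaturing PAGE and Western blot.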

[9] = Body weight in xenograft study; format: in vivo, mice
Procedure, shortened: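 MDA-MB-231 tumour pieces (~1.5 mm) from a donor xenograft were implanted s.c. in the left flank of 4–6-week-old female Balb/c nude mice. At ~100 mm3, mice were randomised (5/group) to vehicle, 10 or 40 mg/kg test compound, or 0.6 mg/kg vincristine. Dosing was IP every 3 days for 18 days, with body weight recorded every 3 days.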

MCF7 [10] = assay: Annexin V-FITC/PI apoptosis assay; format: cell-based, human
Procedure, shortened: as §2

T1 sequence (P40763 whole entry): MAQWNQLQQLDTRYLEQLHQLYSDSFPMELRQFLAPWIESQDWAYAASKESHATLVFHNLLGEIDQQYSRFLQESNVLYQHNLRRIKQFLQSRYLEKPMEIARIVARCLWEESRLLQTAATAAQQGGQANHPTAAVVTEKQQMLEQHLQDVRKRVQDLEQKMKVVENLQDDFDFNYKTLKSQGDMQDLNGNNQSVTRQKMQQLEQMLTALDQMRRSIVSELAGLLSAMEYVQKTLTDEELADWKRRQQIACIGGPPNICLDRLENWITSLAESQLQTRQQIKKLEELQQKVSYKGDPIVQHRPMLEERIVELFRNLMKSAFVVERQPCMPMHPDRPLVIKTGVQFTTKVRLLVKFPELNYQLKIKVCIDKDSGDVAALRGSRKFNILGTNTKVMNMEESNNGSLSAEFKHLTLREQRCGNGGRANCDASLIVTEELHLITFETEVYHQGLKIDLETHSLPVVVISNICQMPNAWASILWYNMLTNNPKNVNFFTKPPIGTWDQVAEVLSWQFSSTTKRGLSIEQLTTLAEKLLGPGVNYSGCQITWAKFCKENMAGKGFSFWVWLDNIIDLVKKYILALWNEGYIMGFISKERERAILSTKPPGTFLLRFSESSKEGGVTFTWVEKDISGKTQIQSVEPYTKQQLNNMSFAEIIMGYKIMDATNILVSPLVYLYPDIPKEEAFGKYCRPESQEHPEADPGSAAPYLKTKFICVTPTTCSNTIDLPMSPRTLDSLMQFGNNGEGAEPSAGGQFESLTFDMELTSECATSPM
Sequence of JAK2 (O60674 whole entry): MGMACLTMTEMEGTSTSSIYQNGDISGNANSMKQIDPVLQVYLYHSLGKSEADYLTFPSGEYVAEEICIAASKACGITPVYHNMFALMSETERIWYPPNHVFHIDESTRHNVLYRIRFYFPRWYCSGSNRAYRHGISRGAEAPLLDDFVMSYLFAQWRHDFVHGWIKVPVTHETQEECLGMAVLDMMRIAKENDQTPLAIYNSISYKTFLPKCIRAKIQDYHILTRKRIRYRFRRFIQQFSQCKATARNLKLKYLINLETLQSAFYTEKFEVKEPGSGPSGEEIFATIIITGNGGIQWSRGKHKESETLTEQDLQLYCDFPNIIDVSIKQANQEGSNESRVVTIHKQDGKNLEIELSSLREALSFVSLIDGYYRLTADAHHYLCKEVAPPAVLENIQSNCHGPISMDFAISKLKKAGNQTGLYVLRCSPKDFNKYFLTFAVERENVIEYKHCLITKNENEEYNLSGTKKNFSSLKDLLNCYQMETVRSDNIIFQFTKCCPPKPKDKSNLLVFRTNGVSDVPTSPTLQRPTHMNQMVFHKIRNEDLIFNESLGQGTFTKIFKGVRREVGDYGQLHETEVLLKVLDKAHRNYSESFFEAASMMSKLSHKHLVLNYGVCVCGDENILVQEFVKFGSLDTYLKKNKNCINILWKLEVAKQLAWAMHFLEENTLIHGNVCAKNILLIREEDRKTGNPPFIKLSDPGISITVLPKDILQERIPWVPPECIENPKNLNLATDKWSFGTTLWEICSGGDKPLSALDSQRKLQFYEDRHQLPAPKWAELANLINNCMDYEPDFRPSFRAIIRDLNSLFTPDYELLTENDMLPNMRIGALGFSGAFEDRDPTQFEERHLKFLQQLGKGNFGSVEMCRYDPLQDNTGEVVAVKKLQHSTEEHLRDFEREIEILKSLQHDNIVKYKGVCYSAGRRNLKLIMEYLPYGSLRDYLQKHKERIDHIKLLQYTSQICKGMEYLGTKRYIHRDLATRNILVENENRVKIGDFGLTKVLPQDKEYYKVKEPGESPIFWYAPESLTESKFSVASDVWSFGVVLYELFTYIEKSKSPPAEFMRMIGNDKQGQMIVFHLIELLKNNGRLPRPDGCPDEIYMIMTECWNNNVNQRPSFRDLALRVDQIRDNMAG

STAT3-dependent luciferase expression [1]: significantly inhibited
Compound: CCn1cc(C2=C(c3cn(CCC#N)c4ccccc34)C(=O)NC2=O)c2ccccc21 [BMA016, 2-(1-ethyl-1H-indol-3-yl)-3-[1-(2-cyanoethyl)-1H-indol-3-yl]maleimide]

STAT3-dependent luciferase expression [1]: least inhibition
Compound: N-hydroxy-2-(1-ethyl-1H-indol-3-yl)-3-(1-hydroxy-1H-indol-3-yl)maleimide [BMA127]

Further lines, the compound ahead of its results:

Compound: CCn1cc(C2=C(c3cn(CCCC#N)c4ccccc34)C(=O)NC2=O)c2ccccc21 [BMA019, 2-(1-ethyl-1H-indol-3-yl)-3-[1-(3-cyanopropyl)-1H-indol-3-yl]maleimide]
STAT3-dependent luciferase expression [1]: significantly inhibited

Compound: N#CCCCn1cc(C2=C(c3cn(CCCC#N)c4ccccc34)C(=O)NC2=O)c2ccccc21 [BMA097, 2,3-bis[1-(3-cyanopropyl)-1H-indol-3-yl]maleimide]
IC50 (breast cancer cells): 900 to 3900 nM
growth and final weight of MDA-MB-231 xenograft tumors (MDA-MB-231 xenografts; 10 mg/kg IP every 3 days for 18 days): significantly reduced
growth and final weight of MDA-MB-231 xenograft tumors (MDA-MB-231 xenografts; 40 mg/kg IP every 3 days for 18 days): significantly reduced
caspase 3 cleavage in xenograft tumors (MDA-MB-231 xenografts; IHC staining): induced
phosphorylated STAT3 in xenograft tumors (MDA-MB-231 xenografts; IHC staining, vs vehicle control): reduced level
STAT3 pull-down by BMA097-conjugated Sepharose (STAT3 [2]; lysate of MDA-MB-231 cells): successfully pulled down STAT3
competition of STAT3 pulldown by excess free BMA097 (STAT3 [2]; lysate pre-treated with 400 μM BMA097): completely inhibited
expression of STAT3 target genes, cyclin D1 and Bcl-xL [3]: inhibited
IC50 ([1]; Homo sapiens, MDA-MB-231, read-out: IC50, inhibition of STAT3-dependent luciferase expression): ~1800 nM
STAT3-dependent luciferase expression [1]: significantly inhibited
t1/2, inhibition of STAT3-dependent luciferase expression ([1]; re-synthesized BMA097, time course at 2 μM): ~ 16 hrs
level of total JAK2 (JAK2): no effect
JAK2 phosphorylation/activation (JAK2; Tyr1007/1008): does not inhibit
IC50 (MCF7 [4]; MCF7, 48 h): 6.4 µM
IC50 (MCF7 [4]; MCF7, 72 h): 3.9 µM
IC50 at 48 h (MTT survival assay; 48 hrs): 10.6 µM
IC50 at 72 h (MTT survival assay; 72 hrs): 6.5 µM
total annexin V-positive cells (MDA-MB-231 [5]; 2 μM BMA097, 24 hrs): 51.9%
total annexin V-positive cells (MDA-MB-231 [5]; 4 μM BMA097, 24 hrs): 63.8%
pull-down of recombinant STAT3 lacking the TAD domain (ΔTAD-C) (recombinant STAT3): successfully pulled down
pull-down of recombinant STAT3 with further deletion of the SH2 domain (ΔSH2-C) (recombinant STAT3): abolished the binding
mitochondrial membrane potential (Δψm) [6]: induced Δψm loss
IC50 (MDA-MB-468; MDA-MB-468, 48 h): 4000 nM
IC50 (MDA-MB-468; MDA-MB-468, 72 h): 1800 nM
IC50 (MDA-MB-231 [7]; MDA-MB-231, 48 h): 3600 nM
IC50 (MDA-MB-231 [7]; MDA-MB-231, 72 h): 900 nM
level of total STAT3 (STAT3 [8]): little effect
phosphorylation of Ser727 of STAT3 (STAT3 [8]): did not affect
phosphorylation of Tyr705 of STAT3 (STAT3 [8]; constitutive, dose- and time-dependent): inhibits
nucleus-localized STAT3 (STAT3 [8]; immunofluorescence and fractionation, 24 hrs): disappeared
STAT3 dimerization (STAT3 [8]; non-denaturing PAGE, dose- and time-dependent): inhibited
IL-6-induced phosphorylation and activation of STAT3 (STAT3 [8]; serum-starved MDA-MB-231 cells): reduced
weight loss and apparent phenotypic changes in the mouse model ([9]; 40 mg/kg): lack of weight loss
body weight reduction between the control and treatment groups ([9]; 10 and 40 mg/kg IP): no significant differences
total annexin V-positive cells (MCF7 [10]; 2 μM BMA097, 24 hrs): 34.2%
total annexin V-positive cells (MCF7 [10]; 4 μM BMA097, 24 hrs): 48.1%

Compound: N#CCCCCn1cc(C2=C(c3cn(CCCCC#N)c4ccccc34)C(=O)NC2=O)c2ccccc21 [BMA100, 2,3-bis[1-(4-cyanobutyl)-1H-indol-3-yl] maleimide]
STAT3-dependent luciferase expression [1]: significantly inhibited

Compound: CCn1cc(C2=C(c3cn(CCCCC#N)c4ccccc34)C(=O)N(CO)C2=O)c2ccccc21 [BMA088, N-hydroxymethyl-2-(1-ethyl-1H-indol-3-yl)-3-[1-(4-cyanobutyl)-1H-indol-3-yl] maleimide]
STAT3-dependent luciferase expression [1]: no inhibition
